Data as given in publication PMC6482285 (Chembiochem : a European journal of chemical biology, 2014).
“And” between values parts separate entries of the source, which are not always exact repeats. Identical values can stand only once. Blank lines part the entries; values can stand above or below the compound they belong to.

Experiments:
Type in all cases: biochemical
eEF-2K [1] = biological target: T1, eEF-2K (Homo sapiens, UniProt O00418); test: ADP binding to eEF-2K
eEF-2K [2] = biological target: T1, eEF-2K; test: time dependent inhibition
How it was run: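 eEF-2K (100 nM) incubated with test compound (0–500 μM) for 0–120 min in 25 mM HEPES pH 7.5, BSA, DTT, 5% DMSO. ADP protection used 0/250 μM compound ± 4 mM ADP; glutathione used 2.5 mM for 1 h. Diluted 50-fold into 30 °C assay buffer (150 μM CaCl2, 1 μM calmodulin, 50 μM peptide), started with 100 μM [γ-32P]ATP, read by P81 counting. E•I* formation fitted exponentially or globally for Kd, k2.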

eEF-2K [3] = biological target: T1, eEF-2K; test: recovery experiments after 50-fold dilution, loss of E•I*
eEF-2K [4] = biological target: T1, eEF-2K; test: eEF-2K kinase assay, dose response; details: 100 μM ATP
eEF-2K Y236F = eEF-2K Y236F (Homo sapiens, UniProt O00418, Y236F); test: kinase dose response and recovery assays with the Y236F mutant
eEF-2K C146A = eEF-2K C146A (Homo sapiens, UniProt O00418, C146A); test: kinase dose response and recovery assays with the C146A mutant
eEF-2K C146S = eEF-2K C146S (Homo sapiens, UniProt O00418, C146S); test: kinase dose response and recovery assays with the C146S mutant
[5] = 1 mM, 1 hour incubation, rapidly diluted

Ki (eEF-2K [1]): ~1 mM
Compound: Nc1ncnc2c1ncn2[C@@H]1O[C@H](COP(=O)(O)OP(=O)(O)O)[C@@H](O)[C@H]1O [ADP]

kobs for the formation of E•I* complex (eEF-2K [2]; MDP 500 μM): 0.0031 ± 0.0002 s⁻¹ | kobs for the loss of the E•I* complex (recovery of activity) (eEF-2K [3]; MDP 500 μM, 60 min, diluted 50-fold): 0.00056 s⁻¹ and 0.00056 ± 0.00003 s⁻¹ | h (hill coefficient) (eEF-2K [4]; 60 minutes preincubation): 0.93 ± 0.01
Compound: COc1cccc(C2C(C#N)C(=O)NC(=O)C2C#N)c1 (stereo not shown) [MDP, 4-(3-methoxyphenyl)-2,6-dioxo-3,5-piperidinedicarbonitrile]

Kd (eEF-2K [2]): 140 µM | kobs for the formation of the E•I* complex (eEF-2K [2]; DFTD 250 μM in the absence of ADP): 0.0015 ± 0.0003 s⁻¹ | kobs for the formation of the E•I* complex (eEF-2K [2]; DFTD 250 μM in the presence of ADP (4 mM)): 0.0002 ± 0.00003 s⁻¹ | effect of glutathione on the inactivation or the reversibility rate (eEF-2K [2]; DFTD 250 μM pre-incubated with 2.5 mM glutathione for 1 hour): no significant effect | enzyme covalently bound at saturation (eEF-2K [2]; at saturation): approximately 75% | slow equilibrium on the enzyme (=k2/k-2) (eEF-2K [2]; global fit of Figures 2B and 2C): 2.8 | k2 (inactivation step) (eEF-2K [2]; global fit of time-dependent and recovery experiments, KinTek Global Explorer): 0.0017 s⁻¹ | k-2 (disappearance of E•I*) (eEF-2K [3]; 250 μM, 1 hour incubation, 50-fold dilution, first order fit): 0.0006 s⁻¹ | recovery of enzyme activity after dilution (eEF-2K [3]; wild type, 1 mM, 1 hour incubation, rapidly diluted): slow recovery of activity | IC50 (eEF-2K [4]; apparent IC50, 10 minute incubation): 110 µM | IC50 (eEF-2K Y236F): 105 µM | recovery of enzyme activity after dilution (eEF-2K Y236F; [5]): slow recovery of activity | IC50 (eEF-2K C146A): 890 µM | time-dependence of inhibition (eEF-2K C146A): no time-dependence | IC50 (eEF-2K C146S): 655 µM | time-dependence of inhibition (eEF-2K C146S): no time-dependence
Compound: N#CC1=C(N)SC(N)=C(C#N)C1c1ccccc1F [DFTD, 2,6-diamino-4-(2-fluorophenyl)-4H-thiopyran-3,5-dicarbonitrile]
recovery of enzyme activity after dilution (eEF-2K C146A; [5]): maximal activity was attained immediately | recovery of enzyme activity after dilution (eEF-2K C146S; [5]): maximal activity was attained immediately
